According to ChEMBL document CHEMBL3352512, “Thiazolidone derivatives as inhibitors of chikungunya virus” (Eur J Med Chem, 2015):
Activity calls are given as the source filed them. The rule behind the calls is not given here.

Assays:
Chikungunya virus [1] = test: Antiviral activity against Chikungunya virus LR2006_OPY1 infected in african green monkey Vero cells assessed as reduction in virus-induced cytopathogenicity at 100 ug/mL after 3 days by cell titer-blue fluorescent assay; format: functional, cell-based
[2] = Cytotoxicity against african green monkey Vero cells assessed as reduction in cell viability after 72 hrs by cell titer-blue fluorescent assay; format: cell-based; settings: chlorocebus sabaeus
In short: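 Uninfected Vero (CCL-81) cells were seeded at 1 × 10^5 cells/mL, grown for 24 h at 37°C with 5% CO2, then exposed to compound at 4 to 4000 µg/mL for 72 h. CellTiter-Blue was added for 2 h in the dark, and fluorescence was read at 560/590 nm. Viability is given as % of control, from at least three repeats.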

Chikungunya virus [3] = test: Antiviral activity against Chikungunya virus LR2006_OPY1 infected in african green monkey Vero cells assessed as reduction in virus-induced cytopathogenicity after 3 days by cell titer-blue fluorescent assay; format: functional, cell-based; settings: 72 h

In the case of `O=C1NC(=S)S/C1=C\c1ccc(Cl)cc1`, the inhibition (Chikungunya virus [1]) is reported as “inactive” and the CC50 at 72 h [2] is reported as over 100 µM.

For `CN(C)c1ccc(/C=C2\SC(=S)NC2=O)cc1`, the inhibition (Chikungunya virus [1]) was “inactive” and the CC50 at 72 h [2] was over 100 µM.

For `O=C1NC(=S)S/C1=C\c1ccccc1[N+](=O)[O-]`, the inhibition (Chikungunya virus [1]) was “inactive” and the CC50 at 72 h [2] was over 100 µM.

For `NC1=NC(=O)/C(=C/c2ccccc2[N+](=O)[O-])S1`, the CC50 at 72 h [2] was over 100 µM and the IC50 (Chikungunya virus [3]) was 40.1 µM.

With `O=C1NC(=S)S/C1=C\c1ccc2ccccc2c1` the CC50 at 72 h [2] was over 100 µM and the IC50 (Chikungunya virus [3]) was 3.6 µM.

For `N=C1NC(=O)/C(=C/c2ccc(O)cc2)S1` [MIRIN], the inhibition (Chikungunya virus [1]) was “inactive” and the CC50 at 72 h [2] was over 100 µM.

In the case of `O=C1NC(=S)S/C1=C\c1ccc(O)cc1`, the inhibition (Chikungunya virus [1]) is reported as “inactive” and the CC50 at 72 h [2] is reported as over 100 µM.

For `COc1ccc(/C=C2\SC(=S)NC2=O)cc1`, the inhibition (Chikungunya virus [1]) was “inactive” and the CC50 at 72 h [2] was over 100 µM.

For `O=C1NC(=S)S/C1=C\c1cccs1`, the inhibition (Chikungunya virus [1]) was “inactive” and the CC50 at 72 h [2] was over 100 µM.
